The values that follow come from ChEMBL document CHEMBL4715728, “New bifunctional antioxidant/σ1 agonist ligands: Preliminary chemico-physical and biological evaluation” (Bioorg Med Chem, 2016).

Data set [1] is described as follows: Antioxidant activity in Sprague-Dawley rat Cerebral cortex neuron assessed as total oxidative stress level by measuring H2O2 equivalents at 25 uM after 24 hrs (reference value: 2.3 +/- 0.3 umol/L). The class given is functional. The procedure, abridged:
(§1)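 Primary cerebral cortex neurons from rat fetuses, grown on poly-D-lysine in neurobasal medium with fetal calf serum (5% CO2, 37 °C), tested after 8 days in culture. Compounds in DMSO (0.5%) or sterile water were added and incubated 24 h at 37 °C. Cells were washed in ice-cold PBS and homogenized in 0.9% saline. Intracellular TAC (Trolox equiv.) and TOS (H2O2 equiv.) were read by kit. Ascorbic acid 10 µM (TAC) and H2O2 25 µM (TOS) served as positive controls. Four independent experiments.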

In data set [2] the target is Sigma non-opioid intracellular receptor 1 (Cavia porcellus, UniProt Q60492). In words: Displacement of [3H]-(+)-pentazocine from sigma1 receptor in guinea pig brain membrane incubated for 150 mins by liquid scintillation counting method. The class given is cell membranes. The procedure, abridged: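 Guinea pig brain membranes (500 µg protein) in 50 mM Tris-HCl pH 7.4 with 3 nM [3H]-(+)-pentazocine. […] Incubated 150 min at 37 °C, then filtered on PEI-soaked GF/B filters and counted by scintillation. Ki obtained by EBDA/LIGAND; three determinations.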

Data set [3] in a line: Stability of compound in fasted state stimulated intestinal fluid at pH 1.3 assessed as rate of compound hydrolysis in presence of 40 mg/ml pepsin by HPLC-UV assay. The class given is ADME. The note with it: isolated protein. The procedure, abridged: (§2)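 HCl buffer with pepsin or phosphate buffer with pancreatin (10 or 40 mg/ml), preincubated at 37 °C. Drug stock (50 µM in ethanol/fasted state intestinal fluid 1:9) added and shaken at 37 °C, 650 rpm. Samples quenched with ice-cold acetonitrile containing 0.5% formic acid, centrifuged at 2 °C, and the supernatant assayed by HPLC-UV. Three experiments.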

Data set [4] in a line: Antioxidant activity in Sprague-Dawley rat Cerebral cortex neuron assessed as total antioxidant capacity by measuring trolox equivalents at 25 uM after 24 hrs. The class given is functional. The procedure, abridged:
as §1

The next data set is filed under the species Cavia porcellus. The data set can be described thus: Selectivity ratio of Ki for displacement of [3H]-DTG from sigma2 receptor in guinea pig brain membrane to Ki for displacement of [3H]-(+)-pentazocine from sigma1 receptor in guinea pig brain membrane. The class given is cell membranes.
The nature of data set [5]: Stability of compound in human plasma assessed as half life by HPLC-UV assay. The class given is ADME, cell-free. The procedure, abridged:
(§3)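 Citrated human or rat plasma diluted to 80% with 0.02 M phosphate buffer pH 7.4, 37 °C with shaking. Compound added from a 1 mg/ml acetonitrile stock. Aliquots deproteinized with 0.01 M HCl in methanol, centrifuged, and analyzed by HPLC-UV (C8 column, KH2PO4/methanol pH 2.5, 220 nm). Remaining intact compound plotted against time. Three experiments.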

Data set [6] is described as follows: Antioxidant activity in Sprague-Dawley rat Cerebral cortex neuron assessed as total antioxidant capacity by measuring trolox equivalents at 0.1 uM after 24 hrs. The class given is functional. Put shortly: as §1
The nature of data set [7]: Antioxidant activity in Sprague-Dawley rat Cerebral cortex neuron assessed as total oxidative stress level by measuring H2O2 equivalents at 0.1 uM after 24 hrs (reference value: 2.3 +/- 0.3 umol/L). The class given is functional. The procedure, abridged:
as §1

A short description of data set [8]: Stability of compound in phosphate buffer at pH 7.4 assessed as rate of compound hydrolysis by HPLC-UV assay. The class given is physicochemical. The procedure, abridged:
(§4)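 Chemical hydrolysis in 0.02 M HCl buffer pH 1.3 (non-enzymatic simulated gastric fluid) or 0.02 M phosphate buffer pH 7.4, each containing 20% acetonitrile, at 37 °C. Started by adding the 10^-4 M acetonitrile stock. Samples taken over time and analyzed by HPLC-UV at 220 nm. Rate constants are means of triplicates.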

Data set [9] is described as follows: Stability of compound in rat plasma assessed as rate of compound hydrolysis by HPLC-UV assay. The class given is ADME, cell-free. The procedure, abridged:
as §3

Data set [10] can be described thus: Stability of compound in non-enzymatic stimulated-gastric fluid at pH 1.3 assessed as rate of compound hydrolysis by HPLC-UV assay. The class given is physicochemical. The note with it: simulated gi fluid. Put shortly:
as §4

Data set [11] can be described thus: Stability of compound in fasted state stimulated intestinal fluid at pH 1.3 assessed as half life in presence of 10 mg/ml pepsin by HPLC-UV assay. The class given is ADME. The conditions noted are these: fasted state simulated intestinal fluid with pepsin. The procedure, abridged: as §2
Data set [12] in a line: Displacement of [3H]-DTG from Sigma 2 receptor in guinea pig brain membrane incubated for 120 mins in presence of sigma1 blocker (+)-SKF-10047 by liquid scintillation counting method. The class given is cell membranes, Cavia porcellus.
A short description of data set [13]: Stability of compound in fasted state stimulated intestinal fluid at pH 7.4 assessed as rate of compound hydrolysis in presence of 40 mg/ml pancreatin by HPLC-UV assay. The class given is ADME. The note with it: simulated gi fluid. The procedure, abridged:
as §2

Data set [14] in a line: Antioxidant activity in Sprague-Dawley rat Cerebral cortex neuron assessed as total antioxidant capacity by measuring trolox equivalents at 50 uM after 24 hrs. The class given is functional. Put shortly: as §1
Data set [15] is described as follows: Stability of compound in fasted state stimulated intestinal fluid at pH 7.4 assessed as rate of compound hydrolysis in presence of 10 mg/ml pancreatin by HPLC-UV assay. The class given is ADME. The conditions noted are these: simulated gi fluid. The procedure, abridged:
as §2

Data set [16] has as its system Mus musculus. In words: In vivo agonist activity at sigma 1 receptor in Swiss […] mouse assessed as modulation of morphine-induced analgesic effect by measuring tail flick latency at 1 mg/kg, ip measured after 90 mins by radiant heat tail-flick method. The class given is functional, organism-based.
Data set [17] relates to Mus musculus. The data set can be described thus: In vivo agonist activity at sigma 1 receptor in Swiss […] mouse assessed as modulation of morphine-induced analgesic effect by measuring tail flick latency at 1 mg/kg, ip preincubated for 45 mins followed by morphine treatment after 90 mins by radiant heat tail-flick method. The conditions noted are these: time 135.0 min. The class given is functional, organism-based.

Calls of active or inactive are those of the source. No cut-off for these calls is given here.

Sigma non-opioid intracellular receptor 1, sequence (Q60492 whole entry): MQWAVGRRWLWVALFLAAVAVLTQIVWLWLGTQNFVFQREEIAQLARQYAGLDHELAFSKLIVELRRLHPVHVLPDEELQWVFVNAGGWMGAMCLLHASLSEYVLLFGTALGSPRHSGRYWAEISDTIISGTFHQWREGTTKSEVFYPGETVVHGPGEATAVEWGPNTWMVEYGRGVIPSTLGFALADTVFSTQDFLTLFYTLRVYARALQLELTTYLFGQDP

On to `COc1ccc(CN2CCC(OC(=O)CCCCC3CCSS3)CC2)cc1` (centres undefined), for which the Activity in data set [1] and in data set [7] was 0.5 µmol/L in each case. Further, the Ki in data set [2] was 3.1 nM; in data set [12], 1500 nM. Besides, the Drug degradation was 0.031 h⁻¹ in data set [3]; 0.019 h⁻¹ in data set [8]; 1.506 h⁻¹ in data set [9]; 0.013 h⁻¹ in [10]; 0.245 h⁻¹ in data set [13]; 0.249 h⁻¹ in [15]. Further, the TAC in [4] amounted to 11.4 mmol/L; in [6], 10.8 mmol/L; in [14] it was 10.9 mmol/L. Moreover, the Ratio Ki in the data set filed under Cavia porcellus is 484. Besides, the half-life is 0.61 h in data set [5] and 39.1 h in data set [11].

Regarding `O=C(CCCCC1CCSS1)N1CCN(Cc2ccccc2)CC1` (centres undefined), the Activity in [1] and in data set [7] was 0.5 µmol/L each time. Moreover, the Drug degradation in [3] was 0.01 h⁻¹; in [8] it was 0.013 h⁻¹; in data set [10], 0.007 h⁻¹; in [13], 0.072 h⁻¹; in [15] it was 0.031 h⁻¹. Moreover, the results for the TAC in data set [4], in data set [6] and in data set [14] were 12.9 mmol/L, 10.4 mmol/L and 14.8 mmol/L, respectively. The half-life in data set [5] is 1.76 h; in [11], 69 h. For the same compound, the result in the data set on Mus musculus [16] was inactive. Moreover, the result in the data set on Mus musculus [17] was Active.

For `O=C(CCCCC1CCSS1)OC1CCN(Cc2ccccc2)CC1` (centres undefined), the Activity in data set [1] and in [7] was 0.5 µmol/L throughout. Besides, the Drug degradation in data set [3] was 0.028 h⁻¹; in [8], 0.017 h⁻¹; in data set [10] it was 0.012 h⁻¹; in data set [13], 7.615 h⁻¹; in data set [15], 2.389 h⁻¹. The TAC in data set [4] was found to be 13.8 mmol/L; in data set [6] it was 10.8 mmol/L; in [14] it was 13.6 mmol/L. Also, the half-life is 0.43 h in [5] and 24.5 h in [11]. For the same compound, the outcome in the data set with Mus musculus [16] was inactive. In addition, in the data set with Mus musculus [17], the outcome was Active.

In the case of `O=C(CCCCC1CCSS1)OC1CCN(Cc2ccc(F)cc2)CC1` (centres undefined), the Activity in data set [1] and in data set [7] was 0.4 µmol/L in each case. Further, the Ki in [2] was found to be 4.1 nM; in data set [12], 6500 nM. Moreover, the Drug degradation in data set [3] was 1.019 h⁻¹; in [8] it was 0.019 h⁻¹; in [9], 1.238 h⁻¹; in data set [10], 0.015 h⁻¹. For the same compound, the TAC in data set [4] is 12.6 mmol/L; in data set [6] it was 11 mmol/L; in [14] it was 13.5 mmol/L. The Ratio Ki in the data set listed under Cavia porcellus came out at 1580. Further, the half-life was 0.81 h in [5] and 3.77 h in data set [11]. In addition, the result in the data set on Mus musculus [16] was inactive. Further, the result in the data set on Mus musculus [17] was Active.

As for `COc1ccc(CN2CCN(C(=O)CCCCC3CCSS3)CC2)cc1` (centres undefined), the figures for the Activity in [1] and in data set [7] were 0.5 µmol/L and 0.4 µmol/L, respectively. In addition, the Ki in [2] was 5.7 nM; in data set [12] it was 2460 nM. The Drug degradation in [3] was 0.029 h⁻¹; in data set [8] it was 0.003 h⁻¹; in [9], 0.168 h⁻¹; in data set [10], 0.003 h⁻¹; in data set [13], 0.017 h⁻¹; in [15] it was 0.011 h⁻¹. In addition, the results for the TAC in data set [4], in [6] and in data set [14] were 11.3 mmol/L, 10.5 mmol/L and 11 mmol/L, respectively. In the data set listed under Cavia porcellus, the Ratio Ki was 432. The half-life in [5] is 5.28 h; in data set [11] it was 112 h.

On to `O=C(CCCCC1CCSS1)N1CCN(Cc2ccc(F)cc2)CC1` (centres undefined), for which the Activity amounted to 0.5 µmol/L in [1] and 0.4 µmol/L in [7]. For the same compound, the Ki in data set [2] came out at 2.9 nM; in [12], 1300 nM. Also, the Drug degradation in data set [3] was 0.019 h⁻¹; in [8], 0.009 h⁻¹; in data set [9] it was 0.237 h⁻¹; in data set [10] it was 0.008 h⁻¹; in [13], 0.021 h⁻¹; in data set [15], 0.009 h⁻¹. Besides, the values for the TAC in data set [4], in [6] and in data set [14] were 13.9 mmol/L, 10.9 mmol/L and 11.4 mmol/L, respectively. Besides, the Ratio Ki in the data set listed under Cavia porcellus amounted to 448. The figures for the half-life in [5] and in data set [11] were 4.21 h and 107 h, respectively. In addition, the outcome in the data set with Mus musculus [16] was inactive. Besides, the result in the data set with Mus musculus [17] was Active.
